# Cardio protect = myocardial damage modulation in H9c2 cells | H9c2 cardiomyocytes, H2O2 injury protection, ATPLite, 2 h | protection from H2O2 cell death, % at 20 µM | 0.63% of 360,000 active | AID 588492;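 active = compounds giving at least 50% protection of heart cells from peroxide-induced death in the single-dose screen, raw or plate-pattern-corrected value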;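 note: 0% = DMSO wells with peroxide and 100% = DMSO wells without peroxide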
# Arrestin-AP2 inh = blocks beta-arrestin peptide binding to AP2 adaptin. FITC-arrestin peptide / GST-AP2 beads, flow cytometry; AP2 beta2 appendage carries R879A mutation. inhibition, % at 10 µM. 0.31% of 340,000 active. AID 504490;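 active = inhibition above a set limit, near 3 SD of compounds lacking own fluorescence, cut at about 54% in these data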;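 note: plate controls were DMSO wells for no effect and 5 µM unlabelled arrestin peptide for full effect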
#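 Assay system: GST-AP2 R879A bound to glutathione beads, E. coli-expressed; Medium: PBS with 0.05% Tween 20 and 0.1% BSA; Also added: fluorescein-tagged arrestin peptide at 50 nM final; Timing: 12 min plus 1 h, RT; Measured by: flow cytometry, FL1 (488/535 nm); Evaluation: percent drop in bead-associated FITC signal.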
# GRIN3A LBD mod = modulates the human NR3A ligand-binding domain; Tm shift relative to glycine control, % at 25 µM; NR3A LBD differential scanning fluorimetry, Tm shift; 0% = protein alone, 100% = glycine-bound protein; 2.5% of 340,000 active; AID 1259313;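 active = melting temperature shift of at least 10% of the positive control shift, at one fixed dose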
# hiPSC survival = increases survival of single human iPS cells; survival enhancement, % at 20 µM; 0.044% of 360,000 active; hiPSC single-cell survival, ATPlite luminescence; 100% = ROCK inhibitor wells, 0% = DMSO; in the data active = survival enhancement above about 18%;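 note: cells exposed to compounds for 16 hours before the ATP read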
# SENP1 inh = blocks the human SENP1 SUMO protease catalytic domain | recombinant SENP1 catalytic domain, CyPet-SUMO1-YPet FRET cleavage | Q9P0U3 | 0.21% of 360,000 active | inhibition, % at 10 µM;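 active = inhibition at least 30% at 10 µM, raw YFP signal under a set limit, fluorescence ratio 0.5 to 1.5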;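 note: 0% = enzyme with DMSO and 100% = no enzyme wells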
# Target sequence (Q9P0U3 419-644 limits assumed): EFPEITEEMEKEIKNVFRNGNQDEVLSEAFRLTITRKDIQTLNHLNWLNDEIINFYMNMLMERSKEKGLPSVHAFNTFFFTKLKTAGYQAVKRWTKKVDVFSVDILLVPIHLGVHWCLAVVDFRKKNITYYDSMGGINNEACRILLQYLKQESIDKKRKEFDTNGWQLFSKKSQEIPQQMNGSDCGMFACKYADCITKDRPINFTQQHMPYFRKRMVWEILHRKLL
#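 Material: hSENP1 catalytic domain, recombinant; medium: Tris pH 8 with BME, BSA, NP40 and catalase; compound: single concentration of 10 µM compound, 0.5% DMSO final; technique: FRET read of cyan and yellow fluorescence; timing: 50 min enzyme reaction, room temperature, light-protected; reagent: SFCypet-SUMO1-SFYpet substrate at 25 nM; control set: no-enzyme low, enzyme-DMSO high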
# FAS TE block = blocks the thioesterase domain of human fatty acid synthase. P49327. recombinant FAS-TE, OMFH fluorogenic substrate, fluorescence endpoint. inhibition, % at 15 µM. 0.67% of 360,000 active. AID 602261;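 active = compounds whose normalised, plate-corrected inhibition of enzyme fluorescence in the single-dose primary screen is 50% or more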;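 note: 0% = DMSO with enzyme and 100% = substrate without enzyme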
# FAS-TE inh conf = FAS thioesterase (human) inhibition, confirmation. shares compounds with FAS TE block. recombinant FAS-TE, OMFH fluorogenic substrate, fluorescence. inhibition, % at 15 µM. 45% of 2,300 active. AID 624325;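 active = compounds inhibiting the enzyme by at least 50% at 15 µM in any one of the replicates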;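 note: 0% = enzyme with DMSO only and 100% = wells lacking enzyme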
# The depositor's hits bear a star; x = not tested or not shown. An excerpt weighted towards active compounds, which were near 4% of everything screened.
SMILES,Cardio protect,Arrestin-AP2 inh,GRIN3A LBD mod,hiPSC survival,SENP1 inh,FAS TE block,FAS-TE inh conf
O=C(O)C1=CCC=CC1C(=O)O (centres undefined),3,x,x,2,5,-7,x
O[C@H]1C[C@H](c2ccc(Cl)cc2)N(CC2CCCCC2)C[C@@H]1n1cc(C2CC2)nn1,-34,x,x,-1,-3,59*,56*
O=C(Nc1cccc(O)c1)c1ccc(S(=O)(=O)N2CCCCCC2)cc1,-4,3,2,0,1,5,x
CCCCNC(=O)C1(C)CCC(=O)N1c1cc(C(C)(C)C)nn1C (centres undefined),2,x,x,0,2,-8,x
Cc1nn(-c2ccc([N+](=O)[O-])cc2)c2c1C(c1cccc(Br)c1)N1C(=N2)C(=O)Nc2ccccc21 (centres undefined),56*,7,6,4,-23,70*,-37
O=C(c1n[nH]c2ccccc12)N1CCN(S(=O)(=O)c2ccccc2)CC1,-2,0,1,1,-1,-2,x
N#C/C(=C\c1c(Cl)cccc1Cl)c1nc2ccccc2[nH]1,-11,9,-7,0,-46,26,x
OC(c1cccc(CN2CCCCC2)c1)c1ncc(-c2cccc3ccccc23)[nH]1 (centres undefined),0,x,x,2,1,-3,x
CCCC(=O)N1CCCC1(C)C(=O)Nc1ccc(-n2cncn2)cc1 (centres undefined),3,x,x,4,1,-6,x
CC(C)CC(NC(=O)c1ccc(Cl)cc1)C(=O)OCc1cc([N+](=O)[O-])cc2c1OCOC2 (centres undefined),-4,-11,-8,5,4,52*,37
Cc1cc(C)cc(NC(=O)CCNC(=O)c2ccc([N+](=O)[O-])cc2)c1,6,3,-1,0,1,69*,16
O=C(O)c1cc(NN=Nc2ccc(Br)cc2)cc([N+](=O)[O-])c1,-2,34,5,2,-1,69*,75*
CCOc1ccccc1-c1cc(C(=O)N/N=C/c2cccnc2)c2ccccc2n1,4,-4,-1,2,0,0,x
O=C(Cc1c[nH]c2ccccc12)N/N=C/c1ccc(F)cc1,0,3,-5,2,2,-6,x
O=C(NCCc1ccccc1)C(c1cccs1)N(C(=O)CCl)c1ccc(Cl)cc1 (centres undefined),-26,-3,-6,-2,-3,56*,54*
COc1cc(C(=O)Nc2ccccc2N2CCOCC2)ccc1OCC(=O)N1CCOCC1,7,31,0,0,-1,-3,x
COc1ccc(N=CC2CCCCC2=O)c([N+](=O)[O-])c1 (centres undefined),-6,-5,2,1,4,3,x
Cc1ccc2ccccc2c1C(O)c1ncc(-c2ccc(C(F)(F)F)cc2)[nH]1 (centres undefined),-17,x,x,-1,-2,18,x
O=c1c2ccccc2nc2sc(Nc3ccc(F)cc3)nn12,-10,30,-4,-3,0,-12,x
Cc1ccc(N2CC(C(=O)Nc3cc(S(=O)(=O)N4CCCCC4)ccc3C)CC2=O)cc1 (centres undefined),-8,x,x,0,1,2,x
Cc1cc(Cl)n2ncc(-c3ccccc3)c2n1,0,4,0,3,-4,11,x
CN(Cc1ccc(C(C)(C)C)cc1)C(=O)Cc1ccc(S(=O)(=O)N2CCOCC2)s1,-9,-6,1,1,-3,85*,89*
COC(=O)[C@@]12C[C@@H](CC(=O)NCc3ccc(C)o3)C(=O)N(Cc3ccc4c(c3)OCO4)C1=CCC(C)(C)C2,x,x,x,x,0,x,x
Fc1cccc(Cl)c1C1SCc2nc3ccccc3n21 (centres undefined),-9,x,x,1,-2,-2,x
COc1ccc(NC(=O)Nc2cccc3c2O[C@H](CN(C)C(=O)Nc2ccc(C(F)(F)F)cc2)[C@@H](C)CN([C@H](C)CO)C3=O)cc1,12,0,0,-4,2,52*,56*
SMILES,Cardio protect,Arrestin-AP2 inh,GRIN3A LBD mod,hiPSC survival,SENP1 inh,FAS TE block,FAS-TE inh conf
O=C1OCCN1C(=O)[C@H]1[C@H](c2ccccc2)C(c2cccc(Cl)c2)=NN1c1ccccc1,-6,-18,0,3,-24,56*,18
O=C(NC(c1ccc(Cl)cc1)c1ccsc1)C1CCN(Cc2cccc(Cl)c2)CC1 (centres undefined),11,x,x,-2,0,14,x
COc1ccc(N(C)S(=O)(=O)c2cccc(C(=O)N3CCN(S(=O)(=O)c4ccc(C)cc4)CC3)c2)cc1,4,-8,0,0,-2,52*,5
CCCCNC(=O)C1(C)CCCCN1C(=O)c1oc2ccccc2c1C (centres undefined),-5,x,x,-1,2,-10,x
N#Cc1c(-c2ccccc2)c(-c2ccccc2)nn(CC(=O)NNC(=O)Nc2ccc(Cl)cc2)c1=O,-2,-1,15*,-1,2,76*,78*
COc1ccc(-c2ccc(C(=O)Nc3ccc(OC)nc3)c3occc23)c(C)c1,-16,x,x,0,3,24,x
CC1S/C(=N\N=C\c2cccc([N+](=O)[O-])c2)N(C(C)(C)C)C1=O (centres undefined),6,44,0,1,-1,54*,0
O=C(NNS(=O)(=O)c1ccc([N+](=O)[O-])cc1)c1ccc2ccccc2c1O,3,0,5,1,2,63*,77*
COc1ccc(NC(=O)c2ccc3ccccc3n2)cc1S(=O)(=O)Nc1ccccc1Cl,-2,1,16*,5,-1,64*,13
Cc1nn(C)cc1C(C(=O)NC1CCCCC1)N(C(=O)Cc1cccs1)c1ccc(C(C)C)cc1 (centres undefined),12,-3,-2,4,3,61*,59*
Cc1ccc(C(NC(=O)C2CCN(Cc3ccc(Cl)c(Cl)c3)CC2)c2ccccn2)cc1 (centres undefined),3,x,x,4,-9,2,x
